Reference: ChEMBL document CHEMBL1156308 (J Med Chem, 2010)

What was measured:
[1] = Biodistribution in baboon kidney medulla at 170 mg, iv after 60 mins; assay type: ADME, organism-based; conditions: papio hamadryas, read-out: Drug uptake
Procedure, shortened: (§1)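 Micro-dose [11C]-labelled drug given i.v. via a radial arm vein to baboons anaesthetised with ketamine (10 mg/kg i.m.), then maintained on oxygen, nitrous oxide and isoflurane (1–4%). Torso PET regions of interest were drawn by hand to give time-activity curves in %ID/cc. µg/ml values were estimated assuming a 10 mg/kg dose, a 17 kg baboon and signal coming from intact drug.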

[2] = Biodistribution in baboon Liver at 170 mg, iv after 15 mins; assay type: ADME, organism-based; conditions: papio hamadryas, read-out: Drug uptake; procedure, shortened: as §1
[3] = Biodistribution in baboon lung at 170 mg, iv after 60 mins; assay type: ADME, organism-based; conditions: papio hamadryas, read-out: Drug uptake; procedure, shortened: as §1
[4] = Biodistribution in baboon whole brain at 170 mg, iv after 30 mins; assay type: ADME, organism-based; conditions: papio hamadryas, read-out: Drug uptake
Procedure, shortened: (§2)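 Brain PET ran 90 min after i.v. [11C]-labelled drug in anaesthetised baboons. Whole-brain regions of interest gave time-activity curves in %ID/cc. µg/ml values were estimated from baboon weight (17 kg) and the recommended human daily dose per kg, assuming signal comes from intact drug.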

[5] = Biodistribution in baboon plasma at 170 mg, iv after 90 mins; assay type: ADME, organism-based; conditions: papio hamadryas, read-out: Drug uptake
Procedure, shortened: (§3)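 Anaesthetised baboons received [11C]-labelled drug i.v. (radial arm vein) by PET protocol. Arterial blood was drawn from a popliteal catheter every 5 s for 2 min, then at 2–90 min. Plasma activity is given as %ID/cc. µg/ml values were estimated from the human daily dose per kg scaled to a 17 kg baboon, assuming signal comes from intact drug.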

[6] = Biodistribution in baboon kidney cortex at 170 mg, iv after 60 mins; assay type: ADME, organism-based; conditions: papio hamadryas, read-out: Drug uptake; procedure, shortened: as §1
[7] = Biodistribution in baboon kidney medulla at 170 mg, iv after 15 mins; assay type: ADME, organism-based; conditions: papio hamadryas, read-out: Drug uptake; procedure, shortened: as §1
[8] = Biodistribution in baboon gallbladder at 170 mg, iv after 60 mins; assay type: ADME, organism-based, Gall bladder; conditions: papio hamadryas, read-out: Drug uptake; procedure, shortened: as §1
[9] = Biodistribution in baboon lung at 170 mg, iv after 15 mins; assay type: ADME, organism-based; conditions: papio hamadryas, read-out: Drug uptake; procedure, shortened: as §1
[10] = Biodistribution in baboon kidney cortex at 170 mg, iv after 30 mins; assay type: ADME, organism-based; conditions: papio hamadryas, read-out: Drug uptake; procedure, shortened: as §1
[11] = Biodistribution in baboon heart at 170 mg, iv after 30 mins; assay type: ADME, organism-based; conditions: papio hamadryas, read-out: Drug uptake; procedure, shortened: as §1
[12] = Biodistribution in baboon kidney medulla at 170 mg, iv after 90 mins; assay type: ADME, organism-based; conditions: papio hamadryas, read-out: Drug uptake; procedure, shortened: as §1
[13] = Biodistribution in baboon whole brain at 170 mg, iv after 60 mins; assay type: ADME, organism-based; conditions: papio hamadryas, read-out: Drug uptake; procedure, shortened: as §2
[14] = Biodistribution in baboon Liver at 170 mg, iv after 60 mins; assay type: ADME, organism-based; conditions: papio hamadryas, read-out: Drug uptake; procedure, shortened: as §1
[15] = Biodistribution in baboon heart at 170 mg, iv after 60 mins; assay type: ADME, organism-based; conditions: papio hamadryas, read-out: Drug uptake; procedure, shortened: as §1
[16] = Biodistribution in baboon gallbladder at 170 mg, iv after 15 mins; assay type: ADME, organism-based, Gall bladder; conditions: papio hamadryas, read-out: Drug uptake; procedure, shortened: as §1
[17] = Biodistribution in baboon gallbladder at 170 mg, iv after 30 mins; assay type: ADME, organism-based, Gall bladder; conditions: papio hamadryas, read-out: Drug uptake; procedure, shortened: as §1
[18] = Biodistribution in baboon gallbladder at 170 mg, iv after 90 mins; assay type: ADME, organism-based, Gall bladder; conditions: papio hamadryas, read-out: Drug uptake; procedure, shortened: as §1
[19] = Biodistribution in baboon Liver at 170 mg, iv after 90 mins; assay type: ADME, organism-based; conditions: papio hamadryas, read-out: Drug uptake; procedure, shortened: as §1
[20] = Biodistribution in baboon lung at 170 mg, iv after 30 mins; assay type: ADME, organism-based; conditions: papio hamadryas, read-out: Drug uptake; procedure, shortened: as §1
[21] = Biodistribution in baboon kidney medulla at 170 mg, iv after 30 mins; assay type: ADME, organism-based; conditions: papio hamadryas, read-out: Drug uptake; procedure, shortened: as §1
[22] = Biodistribution in baboon plasma at 170 mg, iv after 15 mins; assay type: ADME, organism-based; conditions: papio hamadryas, read-out: Drug uptake; procedure, shortened: as §3
[23] = Biodistribution in human lung at 108.7 mg, iv after 3 hrs; assay type: ADME, organism-based; conditions: read-out: Drug uptake
[24] = Biodistribution in baboon heart at 170 mg, iv after 90 mins; assay type: ADME, organism-based; conditions: papio hamadryas, read-out: Drug uptake; procedure, shortened: as §1
[25] = Biodistribution in baboon kidney cortex at 170 mg, iv after 90 mins; assay type: ADME, organism-based; conditions: papio hamadryas, read-out: Drug uptake; procedure, shortened: as §1
[26] = Biodistribution in baboon plasma at 170 mg, iv after 60 mins; assay type: ADME, organism-based; conditions: papio hamadryas, read-out: Drug uptake; procedure, shortened: as §3
[27] = Biodistribution in baboon heart at 170 mg, iv after 15 mins; assay type: ADME, organism-based; conditions: papio hamadryas, read-out: Drug uptake; procedure, shortened: as §1
[28] = Biodistribution in baboon kidney cortex at 170 mg, iv after 15 mins; assay type: ADME, organism-based; conditions: papio hamadryas, read-out: Drug uptake; procedure, shortened: as §1
[29] = Biodistribution in baboon lung at 170 mg, iv after 90 mins; assay type: ADME, organism-based; conditions: papio hamadryas, read-out: Drug uptake; procedure, shortened: as §1
[30] = Biodistribution in baboon Liver at 170 mg, iv after 30 mins; assay type: ADME, organism-based; conditions: papio hamadryas, read-out: Drug uptake; procedure, shortened: as §1
[31] = Biodistribution in baboon plasma at 170 mg, iv after 30 mins; assay type: ADME, organism-based; conditions: papio hamadryas, read-out: Drug uptake; procedure, shortened: as §3
[32] = Biodistribution in baboon whole brain at 170 mg, iv after 90 mins; assay type: ADME, organism-based; conditions: papio hamadryas, read-out: Drug uptake; procedure, shortened: as §2
[33] = Biodistribution in iv dosed monkey brain after 6 hrs; assay type: ADME, organism-based, Macaca mulatta; conditions: rhesus monkey, read-out: Drug uptake

In the case of `CO[C@H]1/C=C/O[C@@]2(C)Oc3c(C)c(O)c4cc(c(/C=N/N5CCN([11CH3])CC5)c(O)c4c3C2=O)NC(=O)/C(C)=C\C=C\C(C)[C@H](O)[C@@H](C)[C@@H](O)[C@@H](C)[C@H](OC(C)=O)[C@@H]1C` (stereo partly drawn), the concentration at 1 h [1] is reported as 6.73 µg/mL, the concentration at 0.25 h [2] is reported as 259 µg/mL and the concentration at 1 h [3] is reported as 2.53 µg/mL. For the same compound, the concentration at 0.5 h [4] was 1.09 µg/mL, the concentration at 1.5 h [5] was 1.16 µg/mL and the concentration at 1 h [6] was 0.43 µg/mL. The concentration at 0.25 h [7] was 36.4 µg/mL, the concentration at 1 h [8] was 983 µg/mL and the concentration at 0.25 h [9] was 5.03 µg/mL. It also gave a concentration at 0.5 h [10] of 6.34 µg/mL, a concentration at 0.5 h [11] of 5.28 µg/mL and a concentration at 1.5 h [12] of 9.44 µg/mL. It also gave a concentration at 1 h [13] of 0.912 µg/mL, a concentration at 1 h [14] of 288 µg/mL and a concentration at 1 h [15] of 1.93 µg/mL. The concentration at 0.25 h [16] was 121 µg/mL, the concentration at 0.5 h [17] was 586 µg/mL and the concentration at 1.5 h [18] was 1010 µg/mL. The concentration at 1.5 h [19] was 300 µg/mL, the concentration at 0.5 h [20] was 2.83 µg/mL and the concentration at 0.5 h [21] was 11.6 µg/mL. It also gave a concentration at 0.25 h [22] of 2.81 µg/mL, a concentration at 3 h [23] of 1790 ng/g and a concentration at 1.5 h [24] of 6.8 µg/mL. It also gave a concentration at 1.5 h [25] of 8.19 µg/mL, a concentration at 1 h [26] of 1.14 µg/mL and a concentration at 0.25 h [27] of 7.28 µg/mL. The concentration at 0.25 h [28] was 15.8 µg/mL, the concentration at 1.5 h [29] was 6.78 µg/mL and the concentration at 0.5 h [30] was 276 µg/mL. For the same compound, the concentration at 0.5 h [31] was 1.5 µg/mL and the concentration at 1.5 h [32] was 1.21 µg/mL.
`CO[C@H]1/C=C/O[C@@]2(C)Oc3c(C)c(O)c4cc(c(/C=N/N5CCN([14CH3])CC5)c(O)c4c3C2=O)NC(=O)/C(C)=C\C=C\C(C)[C@H](O)[C@@H](C)[C@@H](O)[C@@H](C)[C@H](OC(C)=O)[C@@H]1C` (stereo partly drawn) showed a concentration at 6 h [33] of 870 ng/g.
